# Assay results pooled from the literature.
# Each line is one published result; the experiments were not run side by side.
# CDK5 with p25: Cyclin-dependent kinase 5, with p25 (CDK5, Homo sapiens, UniProt Q00535)
# CDK5: Cyclin-dependent kinase 5 (CDK5, Homo sapiens, UniProt Q00535)
Compound,target,test,conditions,quantity,value
Cc1ccc(NC(=O)c2ccc(C)c(C(F)(F)F)c2)cc1C#Cc1nn(C2CCC(O)CC2)c2ncnc(N)c12 (stereo not shown),CDK5 with p25,cell-free assay,10 µM,remaining signal,87%
CC(=O)c1c(NS(C)(=O)=O)c2cc(-c3ccc(Cl)cc3)c(-c3ccc(Cl)cc3Cl)nc2n(C)c1=O,CDK5,"cell-free assay, competition with immobilised ligand",1 µM,remaining binding,100%
Nc1nc(Nc2ccc(S(N)(=O)=O)cc2)nn1C(=O)c1c(F)cccc1F,CDK5 with p25,cell-free assay,0.5 µM,remaining signal,2.54%
Cc1cc(NC(=O)c2cccc3cc(-c4cccc5[nH]nc(N)c45)ccc23)ccc1F,CDK5 with p25,"enzyme activity, inhibitor",0.1 µM,activity vs control,94%
CC(C)c1ccc(NC(=O)c2cccs2)c(-c2nc3ccccc3[nH]c2=O)c1,CDK5 with p25,"enzyme activity, inhibitor",1 µM,activity vs control,95%
CC[C@H](C)[C@H](NC(=O)[C@H](CCC(N)=O)NC(=O)[C@H](CC(C)C)NC(=O)[C@H](CCSC)NC(=O)[C@H](CCCCN)NC(=O)[C@H](CO)NC(=O)[C@H](CO)NC(=O)[C@H](CCSC)NC(=O)[C@H](CC(C)C)NC(=O)[C@H](CC(N)=O)NC(=O)[C@@H](NC(=O)[C@@H](NC(=O)[C@H](CO)NC(=O)[C@H](CC(C)C)NC(=O)[C@H](CS)NC(=O)[C@H](CCCNC(=N)N)NC(=O)[C@H](CC(=O)O)NC(=O)[C@H](Cc1c[nH]c2ccccc12)NC(=O)[C@H](Cc1ccccc1)NC(=O)[C@H](C)NC(=O)[C@H](CCC(=O)O)NC(=O)[C@@H](N)CCCCN)C(C)C)[C@@H](C)CC)C(=O)N[C@@H](CC(N)=O)C(=O)N[C@@H](C)C(=O)O,CDK5 with p25,"enzyme activity, inhibitor, radiometric","100 µM, 20 min",remaining activity,59%
CCCOc1ccc(OC)c(F)c1C(=O)c1ccc(C(=O)N[C@@H]2CNC[C@H]2NC(=O)c2ccc3[nH]ncc3c2)cc1,CDK5 with p25,"enzyme activity, inhibitor",0.75 µM,remaining activity,85%
CS(=O)(=O)c1cc(C2(NC(=O)c3cncc4c3cnn4-c3ccc(F)cc3)CC2)ccn1,CDK5,"cell-free assay, competition with immobilised ligand",1 µM,remaining binding,100%
Cc1ccc(C(=O)NCc2ccsc2)cc1C#Cc1cn(C(C)C)c2ncnc(N)c12,CDK5 with p25,"enzyme activity, inhibitor",1 µM,activity vs control,95%
CN(C)C1CCN(CC#Cc2nn(C3CCCC3)c3nc(NCc4ccccc4)ncc23)C1 (stereo not shown),CDK5 with p25,"enzyme activity, inhibitor, FRET",1 µM,inhibition,3%
N#CCCc1ccc2c(c1)-c1[nH]c3ccc([N+](=O)[O-])cc3c1CC(=O)N2,CDK5 with p25,cell-free assay,0.5 µM,remaining signal,5.79%
N#Cc1ccc(Nc2ccc3[nH]c(=O)[nH]c3c2)c(Cl)c1,CDK5,"cell-free assay, competition with immobilised ligand",1 µM,remaining binding,100%
O=C1NC(=O)c2cc(Nc3ccc(F)cc3)c(Nc3ccc(F)cc3)cc21,CDK5 with p25,cell-free assay,0.5 µM,remaining signal,85.9%
CC(C)CC(=O)N1CCc2nc(-c3ccc(Br)cc3)nc(N(C)Cc3ccccc3)c2C1,CDK5,"cell-free assay, competition with immobilised ligand",0.1 µM,remaining binding,100%
O=C1Nc2ccc(Cl)cc2C1=Cc1cc(Cl)c(O)c(Cl)c1,CDK5 with p25,cell-free assay,0.5 µM,remaining signal,82.6%
NS(=O)(=O)c1cc(NC(=O)Cc2ccccc2)ccc1Oc1cccc(Cl)c1,CDK5,"cell-free assay, competition with immobilised ligand",1 µM,remaining binding,61%
N[C@H]1CCN(c2nccc(-c3cnn4ncccc34)n2)C1,CDK5,binding,1 µM,remaining binding,100%
Oc1ccc(-c2nc(-c3ccncc3)c(-c3ccc(F)cc3)[nH]2)cc1,CDK5 with p25,cell-free assay,0.5 µM,remaining signal,96%
C[C@H](c1ccnc(Nc2nc3ccc(-c4cc(N(C)C)ncn4)cc3[nH]2)c1)N1CCN(C(=O)CC(F)(F)F)CC1,CDK5,"cell-free assay, competition with immobilised ligand",0.1 µM,remaining binding,86%
